# Assay results taken from ChEMBL document CHEMBL3272033, “Physicochemical and pharmacological studies of some 8-substituted decahydroisoquinolines” (J Med Chem, 1976).
# Columns and labels:
# [1] = Dissociation constant, pKa of the compound in 0.01 M potassium hydrogen phthalate; format: physicochemical
# In short: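 pKa by potentiometric titration with 0.01 M potassium hydrogen phthalate in a thermostated vessel, stirred, under nitrogen bubbling, using glass and calomel electrodes. pKa is the mean pH at half-neutralization from four titrations. Endpoints were taken from parallel tangents on either side of the inflection.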
# [2] = organism: Homo sapiens; test: Drug absorption in buccal cavity in human at pH 9.3 after 5 mins by UV spectrometry; format: ADME, organism-based; settings: in vivo, other, pH 9.3, 5 min
# In short: (§1)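 3 mg compound in 25 ml buffer (0.1 M phosphate pH 5.50 or 7.50; tetraborate pH 9.30) swished in the mouth for 5 min, expelled, and combined with a 10 ml water rinse. Made up to 50 ml; aliquot basified to pH 10 and ether-extracted, then back-extracted into 0.1 N HCl. UV absorbance read at λmax against Beer's law plots; the unrecovered fraction is taken as % absorbed. One to three subjects.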
# [3] = organism: Homo sapiens; test: Drug absorption in buccal cavity in human at pH 5.50 after 5 mins by UV spectrometry; format: ADME, organism-based; settings: in vivo, other, pH 5.5, 5 min; in short: as §1
# [4] = organism: Homo sapiens; test: Drug absorption in buccal cavity in human at pH 7.50 after 5 mins by UV spectrometry; format: ADME, organism-based; settings: in vivo, other, pH 7.5, 5 min; in short: as §1
# [5] = system: Heart; test: Antiarrhythmic activity in Hartley guinea pig atria assessed as change in maximum driving rate at 55.2 uM/l after 5 mins; format: functional, Cavia porcellus
# In short: (§2)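 Spontaneously beating isolated atria held under initial tension; bath fluid changed every 10 min; stabilised about 1 h. Maximum driving rate found with 1-ms square pulses at 50% above threshold voltage, 10 s every 30 s; the frequency just before failure of following is the MDR. Control is the mean of two determinations. Spontaneous rate recorded by tachograph. Values are % change from control at peak response, generally 5–30 min.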
# [6] = system: Mus musculus; test: Antiarrhythmic activity in ip dosed Swiss-Webster albino mouse assessed as prevention of chloroform-induced ventricular fibrillation; format: functional, Heart
# [7] = system: Mus musculus; test: Toxicity in ip dosed Swiss-Webster albino mouse; format: organism-based; settings: in vivo
# [8] = Therapeutic index, ratio of LD50 for toxicity to ED50 for antiarrhythmic activity in ip dosed Swiss-Webster albino mouse; format: organism-based, Heart; settings: in vivo, read-out: Ratio LD50/ED50
# [9] = system: Heart; test: Antiarrhythmic activity in Hartley guinea pig atria assessed as change in spontaneous rate at 55.2 uM/l after 5 mins; format: functional, Cavia porcellus; in short: as §2
# [10] = Effect on transmembrane action potential in dog purkinje cells assessed as average rising velocity at 10 mg/l after 20 mins in presence of 5.4 mM/l K+ relative to control; format: functional, Canis lupus familiaris
# In short: (§3)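 Canine Purkinje false-tendon preparations from pentobarbital-anesthetized dogs, in oxygenated Tyrode at 37 °C with KCl 2.7 or 5.4 mM. Compound given by bolus to the final bath concentration. TMAP recorded by intracellular glass microelectrode before dosing and 2–20 min after. ARV of phase 0 (V/s) and activation time (ms) expressed as % change from control at 20 min. Two preparations per compound.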
# [11] = Effect on transmembrane action potential in dog purkinje cells assessed as average rising velocity at 20 mg/l after 20 mins in presence of 5.4 mM/l K+ relative to control; format: functional, Canis lupus familiaris; in short: as §3
# [12] = Effect on transmembrane action potential in dog purkinje cells assessed as average rising velocity at 25 mg/l after 20 mins in presence of 2.7 mM/l K+ relative to control; format: functional, Canis lupus familiaris; in short: as §3
# [13] = Effect on transmembrane action potential in dog purkinje cells assessed as average rising velocity at 50 mg/l after 20 mins in presence of 2.7 mM/l K+ relative to control; format: functional, Canis lupus familiaris; in short: as §3
# [14] = Effect on transmembrane action potential in dog purkinje cells assessed as average rising velocity at 40 mg/l after 20 mins in presence of 5.4 mM/l K+ relative to control; format: functional, Canis lupus familiaris; in short: as §3
# [15] = Effect on transmembrane action potential in dog purkinje cells assessed as change in amplitude at 10 mg/l after 20 mins in presence of 2.7 mM/l K+ relative to control; format: functional, Canis lupus familiaris
# In short: (§4)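 Purkinje false tendons with attached myocardium came from adult dogs (10–15 kg) anesthetized with pentobarbital 30 mg/kg iv. Tissue was bathed in Tyrode (KCl 2.7 or 5.4 mM) gassed with 95% O2-5% CO2 at 37 °C and impaled with glass microelectrodes. Compound was given as a bolus to the final bath concentration, with records at 2–20 min. Two preparations per compound; % change from control at 20 min.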
# [16] = Effect on transmembrane action potential in dog purkinje cells assessed as change in amplitude at 10 mg/l after 20 mins in presence of 5.4 mM/l K+ relative to control; format: functional, Canis lupus familiaris; in short: as §4
# [17] = Effect on transmembrane action potential in dog purkinje cells assessed as change in amplitude at 20 mg/l after 20 mins in presence of 5.4 mM/l K+ relative to control; format: functional, Canis lupus familiaris; in short: as §4
# [18] = Effect on transmembrane action potential in dog purkinje cells assessed as change in amplitude at 25 mg/l after 20 mins in presence of 2.7 mM/l K+ relative to control; format: functional, Canis lupus familiaris; in short: as §4
# [19] = Effect on transmembrane action potential in dog purkinje cells assessed as change in amplitude at 50 mg/l after 20 mins in presence of 2.7 mM/l K+ relative to control; format: functional, Canis lupus familiaris; in short: as §4
# [20] = Effect on transmembrane action potential in dog purkinje cells assessed as change in amplitude at 40 mg/l after 20 mins in presence of 5.4 mM/l K+ relative to control; format: functional, Canis lupus familiaris; in short: as §4
# [21] = Effect on transmembrane action potential in dog purkinje cells assessed as change in activation time at 10 mg/l after 20 mins in presence of 2.7 mM/l K+ relative to control; format: functional, Canis lupus familiaris; in short: as §3
# [22] = Effect on transmembrane action potential in dog purkinje cells assessed as change in activation time at 10 mg/l after 20 mins in presence of 5.4 mM/l K+ relative to control; format: functional, Canis lupus familiaris; in short: as §3
# [23] = Effect on transmembrane action potential in dog purkinje cells assessed as change in activation time at 20 mg/l after 20 mins in presence of 5.4 mM/l K+ relative to control; format: functional, Canis lupus familiaris; in short: as §3
# [24] = Effect on transmembrane action potential in dog purkinje cells assessed as change in activation time at 25 mg/l after 20 mins in presence of 2.7 mM/l K+ relative to control; format: functional, Canis lupus familiaris; in short: as §3
# [25] = Effect on transmembrane action potential in dog purkinje cells assessed as change in activation time at 50 mg/l after 20 mins in presence of 2.7 mM/l K+ relative to control; format: functional, Canis lupus familiaris; in short: as §4
# [26] = Effect on transmembrane action potential in dog purkinje cells assessed as change in activation time at 40 mg/l after 20 mins in presence of 5.4 mM/l K+ relative to control; format: functional, Canis lupus familiaris; in short: as §4
# [27] = Effect on transmembrane action potential in dog purkinje cells assessed as average rising velocity at 10 mg/l after 20 mins in presence of 2.7 mM/l K+ relative to control; format: functional, Canis lupus familiaris; in short: as §3
structure (smiles),measurement,setting,value
COc1cc(C(=O)N[C@@H]2CCC[C@@H]3CCN(C)C[C@H]32)cc(OC)c1OC (mixture of isomers),pKa,[1],8.75
same,Drug absorption,[2],31.1%
same,Drug absorption,[3],5.5%
same,Drug absorption,[4],18.1%
same,Activity,[5],-13.3%
same,ED50,[6],124 µmol/kg
same,LD50,[7],835
same,selectivity ratio,[8],6.7
same,Activity,[9],-14.4%
same,Activity,[10],-24%
same,Activity,[11],-29%
same,Activity,[12],-19%
same,Activity,[13],-44%
same,Activity,[14],-50%
same,Activity,[15],0%
same,Activity,[16],0%
same,Activity,[17],0%
same,Activity,[18],-2%
same,Activity,[19],-8%
same,Activity,[20],-6%
same,Activity,[21],2%
same,Activity,[22],-4%
same,Activity,[23],-1%
same,Activity,[24],23%
same,Activity,[25],105%
same,Activity,[26],-1%
same,Activity,[27],-9%
